For 5 molecules, IC50 results are on record in ChEMBL document CHEMBL2434885, “cis-Dichloroplatinum(II) complexes tethered to dibenzo[c,h][1,6]naphthyridin-6-ones: synthesis and cytotoxicity in human cancer cell lines in vitro” (Eur J Med Chem, 2013).

Holding throughout (format): functional, cell-based
Test [1] has as its system HT-29. Nature of the test: Cytotoxicity against human HT-29 cells after 72 hrs by crystal-violet staining-based spectrophotometric analysis. The note with it: HT-29, 72 h. Summed up: (§1)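 Subconfluent, exponentially growing, mycoplasma-free monolayers in RPMI 1640 + 10% FBS, 5% CO2. Cells treated 72 h with 0–500 µM (compounds in physiological serum, or in DMF at ≤3% final). Cells then PBS-washed, ethanol-fixed, stained with 1% crystal violet and eluted in 33% acetic acid, with A570 read. Triplicates, three independent experiments. IC50 taken from concentration–response curves as 50% growth inhibition.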

For test [2], the system named is SW480. Nature of the test: Cytotoxicity against human SW480 cells after 72 hrs by crystal-violet staining-based spectrophotometric analysis. The note with it: SW480, 72 h. Summed up: as §1
Test [3] deals with HCT-116. Description: Cytotoxicity against human HCT116 cells after 72 hrs by crystal-violet staining-based spectrophotometric analysis. The note with it: HCT-116, 72 h. A digest of the protocol:
as §1

Structures are written as SMILES. pIC50: −log10 of the molar value.

With `NCCNCCn1c(=O)c2cc([N+](=O)[O-])ccc2c2cnc3cc4c(cc3c21)OCO4`, the pIC50 (commonly the IC50 on a negative log10 scale, so that one unit is a factor of ten) in test [1] is 4.37; in test [2], 4.39; in test [3] it was 4.60.

For the molecule `NCCNCCCn1c(=O)c2cc([N+](=O)[O-])ccc2c2cnc3cc4c(cc3c21)OCO4`, the negative-log IC50 (pIC50) in test [1] is 4.65; in test [2], 4.52; in test [3] it was 4.92.

As for `NCCNCCCCn1c(=O)c2cc([N+](=O)[O-])ccc2c2cnc3cc4c(cc3c21)OCO4`, the values for the pIC50 in test [1], in test [2] and in test [3] were 4.39, 4.36 and 4.51, respectively.

With `NCCNCCCCCn1c(=O)c2cc([N+](=O)[O-])ccc2c2cnc3cc4c(cc3c21)OCO4`, the values for the negative logarithm of the IC50 (pIC50) in test [1], in test [2] and in test [3] were 4.32, 4.29 and 4.60, respectively.

Consider `NCCNCCCCCCn1c(=O)c2cc([N+](=O)[O-])ccc2c2cnc3cc4c(cc3c21)OCO4`, for which the pIC50 was 4.51 in test [1], 4.62 in test [2] and 4.81 in test [3].
